# Published values gathered from unrelated publications.
# Lines come from different studies, so protocols differ.
# rep papain-like protease: Replicase polyprotein 1ab, papain-like protease (rep, Porcine epidemic diarrhea virus, UniProt P0C6Y4)
# SLC6A4: Sodium-dependent serotonin transporter (SLC6A4, Homo sapiens, UniProt P31645)
Structure (SMILES),target,assay,endpoint,value
O=C1CCC(N2Cc3cc(-c4cc5ccccc5cn4)ccc3C2=O)C(=O)N1 (stereo not drawn),"WEE1/CRBN (Homo sapiens, UniProt P30291+Q96SW2)","protein level, degrader",DC50,0.043 µM
O=C(NCc1ccc(Br)cc1)c1c[nH]c(-c2n[nH]c3ncccc23)c1,"E3 ubiquitin-protein ligase NEDD4 (Homo sapiens, UniProt P46934)","binding, MST",Kd,0.0439 µM
OC[C@@H]1O[C@@H](OC[C@H]2O[C@@H](OC/C=C/c3ccccc3)[C@H](O)[C@@H](O)[C@@H]2O)[C@H](O)[C@H]1O,"POU domain, class 3, transcription factor 3 (Homo sapiens, UniProt P20264)","binding, SPR",Kd,7.57 µM
Cc1cc2[nH]cc(C(=O)O)c(=O)n2n1,"Peptidyl-prolyl cis-trans isomerase F, mitochondrial (PPIF, Homo sapiens, UniProt P30405)","binding, SPR",Kd,> 20000 µM
O=C(NCc1cc(O)c(O)c(Br)c1)c1ccc(Cl)s1,rep papain-like protease,"enzyme activity, inhibitor, FRET",IC50,2.73 µM
CCOC(=O)[C@@]12C[C@@H]1[C@@H](n1cnc3c(NCCCCCCc4ccccc4)nc(I)nc31)[C@H](O)[C@@H]2O,SLC6A4,"ligand displacement, radioligand",Ki,4.6 µM
CC(C)C[C@H](NC(=O)[C@@H](N)[C@@H](C)O)C(=O)N[C@@H](CCC(N)=O)C(=O)N1CCC[C@H]1C(=O)N1CCC[C@H]1C(=O)N[C@@H](C)C(=O)N[C@@H](CO)C(=O)N[C@@H](CO)C(=O)N[C@@H](CCCNC(=N)N)C(=O)N[C@@H](CCCNC(=N)N)C(=O)N[C@@H](CCCNC(=N)N)C(=O)N[C@@H](Cc1c[nH]cn1)C(=O)N[C@@H](Cc1ccccc1)C(=O)N[C@@H](Cc1c[nH]cn1)C(=O)N[C@@H](Cc1c[nH]cn1)C(=O)N[C@@H](C)C(=O)N[C@@H](CC(C)C)C(=O)N1CCC[C@H]1C(=O)N1CCC[C@H]1C(=O)N[C@@H](C)C(=O)N[C@@H](CCCNC(=N)N)C(=O)O,"C3a anaphylatoxin chemotactic receptor (C3AR1, Homo sapiens, UniProt Q16581)","β-arrestin recruitment, agonist",EC50,0.653 µM
N#CC[C@@]12C[C@@H]1[C@@H](n1cnc3c(NCCCCCCc4ccccc4)nc(I)nc31)[C@H](O)[C@@H]2O,SLC6A4,"ligand displacement, radioligand",Ki,4.4 µM
O=C(NCc1cc(O)c(O)c(Br)c1)c1ccc(OC(F)(F)F)cc1,rep papain-like protease,"enzyme activity, inhibitor, FRET",IC50,9.96 µM
